# Key:
# Blood = assay: Biodistribution in NMRI mouse blood assessed per gram of tissue at 3.7 MBq/mL, iv after 60 mins by gamma counting; format: ADME, organism-based; conditions: in vivo, 1 h
# Method in brief: (§1)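 Male NMRI mice (30-40 g) under isoflurane (1.5-2.5% in oxygen) got 0.1 mL of HPLC-purified tracer diluted with 0.9% NaCl to 3.7 MBq/mL (ethanol ≤10%) via tail vein. Mice were decapitated at 2 or 60 min p.i., and organs, blood and urine were weighed and γ-counted. Values are background-corrected %ID or %ID/g, with blood mass taken as 7% of body mass.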
# Heart [1] = assay: Drug level in NMRI mouse heart assessed as standard uptake value at 3.7 MBq/mL, iv after 60 mins by gamma counting; format: ADME, organism-based; conditions: in vivo, 1 h
# Method in brief: (§2)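 Male NMRI mice (30-40 g) were anaesthetised with isoflurane. Each received 0.1 mL of HPLC-purified tracer, diluted in 0.9% NaCl to 3.7 MBq/mL (ethanol ≤10%), via a tail vein. Mice were decapitated at 2 or 60 min. Organs were dissected, weighed and γ-counted with background correction. SUV = (organ cpm/organ weight)/(total recovered counts/body weight). Blood mass was taken as 7% of body mass.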
# [2] = Biodistribution in NMRI mouse cerebrum at 3.7 MBq/mL, iv after 60 mins by gamma counting; format: ADME, organism-based; conditions: in vivo, 1 h; method in brief: as §1
# [3] = Drug level in normal rhesus monkey white matter assessed as standard uptake value at 96.3 MBq, iv after 75 mins by microPET; format: ADME, organism-based, Macaca mulatta; conditions: in vivo, 1.25 h
# Heart [4] = assay: Biodistribution in NMRI mouse heart at 3.7 MBq/mL, iv after 2 mins by gamma counting; format: ADME, organism-based; conditions: in vivo; method in brief: as §1
# Stomach = assay: Biodistribution in NMRI mouse stomach at 3.7 MBq/mL, iv after 2 mins by gamma counting; format: ADME, organism-based; conditions: in vivo; method in brief: as §1
# [5] = Biodistribution in NMRI mouse urine at 3.7 MBq/mL, iv after 60 mins by gamma counting; format: ADME, organism-based; conditions: in vivo, 1 h; method in brief: as §1
# Kidney [6] = assay: Biodistribution in NMRI mouse kidney assessed per gram of tissue at 3.7 MBq/mL, iv after 60 mins by gamma counting; format: ADME, organism-based; conditions: in vivo, 1 h; method in brief: as §1
# Cerebellum = assay: Drug level in NMRI mouse cerebellum assessed as standard uptake value at 3.7 MBq/mL, iv after 60 mins by gamma counting; format: ADME, organism-based; conditions: in vivo, 1 h; method in brief: as §2
# Heart [7] = assay: Drug level in NMRI mouse heart assessed as standard uptake value at 3.7 MBq/mL, iv after 2 mins by gamma counting; format: ADME, organism-based; conditions: in vivo; method in brief: as §2
# [8] = Drug level in normal rhesus monkey thalamus assessed as standard uptake value at 96.3 MBq, iv after 155 mins by microPET; format: ADME, organism-based, Macaca mulatta; conditions: in vivo
# Intestine = assay: Biodistribution in NMRI mouse intestine at 3.7 MBq/mL, iv after 60 mins by gamma counting; format: ADME, organism-based; conditions: in vivo, 1 h; method in brief: as §1
# Kidney [9] = assay: Biodistribution in NMRI mouse kidney at 3.7 MBq/mL, iv after 2 mins by gamma counting; format: ADME, organism-based; conditions: in vivo; method in brief: as §1
# [10] = Drug level in normal rhesus monkey cerebellum assessed as standard uptake value at 109.4 MBq, iv after 52.5 mins by microPET; format: ADME, organism-based, Macaca mulatta; conditions: in vivo, 0.875 h
# Method in brief: (§3)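 One normal rhesus monkey received each tracer via the vena saphena, with 1 day between injections. Dynamic μPET ran 180 min for 18F tracers (5×60 s, 5×120 s, 9×300 s, 12×600 s) and 90 min for the 11C tracer (5×60 s, 5×120 s, 9×300 s, 3×600 s). Filtered back-projection reconstruction (RAMP filter) was used. Time-activity curves were drawn to give regional SUV.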
# [11] = Drug level in normal rhesus monkey thalamus assessed as standard uptake value at 109.4 MBq, iv after 117 mins by microPET; format: ADME, organism-based, Macaca mulatta; conditions: in vivo, 1.95 h
# [12] = Drug level in normal rhesus monkey pons assessed as standard uptake value at 109.4 MBq, iv after 37.5 mins by microPET; format: ADME, organism-based, Macaca mulatta; conditions: in vivo, 0.625 h
# [13] = Drug level in normal rhesus monkey thalamus assessed as standard uptake value at 109.4 MBq, iv after 42.5 mins by microPET; format: ADME, organism-based, Macaca mulatta; conditions: in vivo
# [14] = Drug level in normal rhesus monkey pons assessed as standard uptake value at 109.4 MBq, iv after 123 mins by microPET; format: ADME, organism-based, Macaca mulatta; conditions: in vivo, 2.05 h
# [15] = Drug level in normal rhesus monkey thalamus assessed as standard uptake value at 109.4 MBq, iv after 3.5 mins by microPET; format: ADME, organism-based, Macaca mulatta; conditions: in vivo
# [16] = Drug level in normal rhesus monkey thalamus assessed as standard uptake value at 109.4 MBq, iv after 9.5 mins by microPET; format: ADME, organism-based, Macaca mulatta; conditions: in vivo
# [17] = Drug level in normal rhesus monkey pons assessed as standard uptake value at 109.4 MBq, iv after 6.5 mins by microPET; format: ADME, organism-based, Macaca mulatta; conditions: in vivo
# [18] = Drug level in normal rhesus monkey frontal cortex assessed as standard uptake value at 81.2 MBq, iv after 155 mins by microPET; format: ADME, organism-based, Macaca mulatta; conditions: in vivo
# [19] = Drug level in normal rhesus monkey cerebellum assessed as standard uptake value at 81.2 MBq, iv after 37.5 mins by microPET; format: ADME, organism-based, Macaca mulatta; conditions: in vivo, 0.625 h
# Method in brief: (§4)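 One normal rhesus monkey, each tracer given iv via the vena saphena (81.2, 96.3 or 109.4 MBq), with 1 day between tracer injections. Dynamic brain μPET over 180 min used frames of 5 × 60 s, 5 × 120 s, 9 × 300 s and 12 × 600 s. Images were reconstructed by filtered back projection with a RAMP filter. Regional time-activity curves were expressed as SUV.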
# [20] = Drug level in normal rhesus monkey cerebellum assessed as standard uptake value at 81.2 MBq, iv after 4.5 mins by microPET; format: ADME, organism-based, Macaca mulatta; conditions: in vivo, 0.075 h; method in brief: as §4
# [21] = Drug level in normal rhesus monkey thalamus assessed as standard uptake value at 81.2 MBq, iv after 17.5 mins by microPET; format: ADME, organism-based, Macaca mulatta; conditions: in vivo
# [22] = Drug level in normal rhesus monkey pons assessed as standard uptake value at 81.2 MBq, iv after 14 mins by microPET; format: ADME, organism-based, Macaca mulatta; conditions: in vivo
# [23] = Drug level in normal rhesus monkey cerebellum assessed as standard uptake value at 81.2 MBq, iv after 165 mins by microPET; format: ADME, organism-based, Macaca mulatta; conditions: in vivo, 2.75 h; method in brief: as §4
# [24] = Drug level in normal rhesus monkey pons assessed as standard uptake value at 152.9 MBq, iv after 65 mins by microPET; format: ADME, organism-based, Macaca mulatta; conditions: in vivo
# [25] = Drug level in normal rhesus monkey pons assessed as standard uptake value at 152.9 MBq, iv after 2.5 mins by microPET; format: ADME, organism-based, Macaca mulatta; conditions: in vivo
# [26] = Drug level in normal rhesus monkey cerebellum assessed as standard uptake value at 152.9 MBq, iv after 1.5 mins by microPET; format: ADME, organism-based, Macaca mulatta; conditions: in vivo, 0.025 h; method in brief: as §3
# [27] = Drug level in normal rhesus monkey frontal cortex assessed as standard uptake value at 152.9 MBq, iv after 6 mins by microPET; format: ADME, organism-based, Macaca mulatta; conditions: in vivo, 0.1 h
# Method in brief: (§5)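 Single normal rhesus monkey; tracer given iv via the vena saphena, 1 day apart from the other tracer injections. Dynamic μPET ran 90 min (5×60 s, 5×120 s, 9×300 s, 3×600 s). Images were reconstructed by filtered back projection with a RAMP filter. Regional time-activity curves were expressed as SUV.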
# [28] = Drug level in normal rhesus monkey frontal cortex assessed as standard uptake value at 152.9 MBq, iv after 12 mins by microPET; format: ADME, organism-based, Macaca mulatta; conditions: in vivo, 0.2 h; method in brief: as §5
# [29] = Drug level in normal rhesus monkey pons assessed as standard uptake value at 152.9 MBq, iv after 0.5 mins by microPET; format: ADME, organism-based, Macaca mulatta; conditions: in vivo
Drug uptake (Blood) [%],SUV (Heart [1]),Drug uptake [2] [%],Drug uptake (Heart [4]) [%],Drug uptake (Stomach) [%],Drug uptake [5] [%],Drug uptake (Kidney [6]) [%],SUV (Cerebellum),SUV (Heart [7]),Drug uptake (Intestine) [%],Drug uptake (Kidney [9]) [%],Structure (SMILES),other results
0.9,0.5,0.65,1.2,1.4,7.6,6.5,0.83,2.7,28,8.5,CN(C)c1ccc2nc(-c3ccc([18F])cc3)sc2c1,SUV [3]: 1.5; SUV [8]: 1.92
0.6,0.2,0.32,0.7,1.6,4.9,1.8,0.42,1.9,68.6,8.3,Nc1ccc2nc(-c3ccc([18F])cc3)sc2c1,SUV [10]: 3.38; SUV [11]: 4.66; SUV [12]: 4.73; SUV [13]: 5.55; SUV [14]: 4.99; SUV [15]: 4.66; SUV [16]: 5.36; SUV [17]: 4.08
0.9,0.4,0.44,0.8,2.3,13,4.6,0.44,2,37.2,8.2,CNc1ccc2nc(-c3ccc([18F])cc3)sc2c1,SUV [18]: 4.381; SUV [19]: 2.545; SUV [20]: 2.964; SUV [21]: 5.379; SUV [22]: 4.757; SUV [23]: 1.585
1.1,0.7,0.18,0.6,1.1,24.4,9.1,0.11,1.5,42.5,10.3,[11CH3]Nc1ccc(-c2nc3ccc(O)cc3s2)cc1 [PITTSBURGH COMPOUND B],SUV [24]: 0.852; SUV [25]: 1.05; SUV [26]: 0.677; SUV [27]: 2.184; SUV [28]: 2.027; SUV [29]: 0.041

# Reference: ChEMBL document CHEMBL1154674, “Synthesis and evaluation of three 18F-labeled aminophenylbenzothiazoles as amyloid imaging agents” (J Med Chem, 2009)
